Source: ChEMBL document CHEMBL2062435, “Synthesis and in vitro antibacterial activity of gemifloxacin derivatives containing a substituted benzyloxime moiety” (2012)

Assays:
Format in all cases: functional
Klebsiella pneumoniae [1] = assay: Antimicrobial activity against extended spectrum beta-lactamases-producing Klebsiella pneumoniae 10-3 after 18-24 hrs by two-fold serial dilution method
Method in brief: (§1)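 Agar-medium twofold serial dilution against Gram-positive and Gram-negative strains; MIC taken as the lowest compound concentration giving complete inhibition of bacterial growth after incubation at 35 °C for 18-24 h.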

Enterococcus faecalis [2] = assay: Antimicrobial activity against Enterococcus faecalis 10-7 after 18-24 hrs by two-fold serial dilution method; method in brief: as §1
Enterococcus faecium [3] = assay: Antimicrobial activity against Enterococcus faecium 10-9 after 18-24 hrs by two-fold serial dilution method; method in brief: as §1
Staphylococcus aureus [4] = assay: Antimicrobial activity against extended spectrum beta-lactamases-producing methicillin-resistant Staphylococcus aureus 10-15 after 18-24 hrs by two-fold serial dilution method
Method in brief: (§2)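 Agar twofold serial dilution MIC against clinical isolates. MIC was taken as the lowest concentration giving complete inhibition of bacterial growth after incubation at 35 °C for 18-24 h.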

Enterococcus faecium [5] = assay: Antimicrobial activity against Enterococcus faecium 10-5 after 18-24 hrs by two-fold serial dilution method; method in brief: as §1
Pseudomonas aeruginosa [6] = assay: Antimicrobial activity against Pseudomonas aeruginosa 10-12 after 18-24 hrs by two-fold serial dilution method; method in brief: as §1
[7] = system: Staphylococcus epidermidis; assay: Antimicrobial activity against extended spectrum beta-lactamases-producing methicillin-sensitive Staphylococcus epidermidis 10-11 after 18-24 hrs by two-fold serial dilution method; method in brief: as §1
Klebsiella pneumoniae [8] = assay: Antimicrobial activity against Klebsiella pneumoniae 10-4 after 18-24 hrs by two-fold serial dilution method; method in brief: as §1
Escherichia coli [9] = assay: Antimicrobial activity against Escherichia coli 10-1 after 18-24 hrs by two-fold serial dilution method; method in brief: as §1
Klebsiella pneumoniae [10] = assay: Antimicrobial activity against extended spectrum beta-lactamases-producing Klebsiella pneumoniae 10-1 after 18-24 hrs by two-fold serial dilution method; method in brief: as §1
Escherichia coli [11] = assay: Antimicrobial activity against extended spectrum beta-lactamases-producing Escherichia coli 10-3 after 18-24 hrs by two-fold serial dilution method; method in brief: as §1
Escherichia coli [12] = assay: Antimicrobial activity against Escherichia coli 10-2 after 18-24 hrs by two-fold serial dilution method; method in brief: as §1
[13] = system: Staphylococcus epidermidis; assay: Antimicrobial activity against extended spectrum beta-lactamases-producing methicillin-sensitive Staphylococcus epidermidis 10-15 after 18-24 hrs by two-fold serial dilution method; method in brief: as §1
[14] = system: Staphylococcus epidermidis; assay: Antimicrobial activity against extended spectrum beta-lactamases-producing methicillin-resistant Staphylococcus epidermidis 10-13 after 18-24 hrs by two-fold serial dilution method; method in brief: as §2
Staphylococcus aureus [15] = assay: Antimicrobial activity against extended spectrum beta-lactamases-producing methicillin-sensitive Staphylococcus aureus 10-13 after 18-24 hrs by two-fold serial dilution method; method in brief: as §1
Staphylococcus aureus [16] = assay: Antimicrobial activity against extended spectrum beta-lactamases-producing methicillin-sensitive Staphylococcus aureus 10-14 after 18-24 hrs by two-fold serial dilution method; method in brief: as §1
Escherichia coli [17] = assay: Antimicrobial activity against extended spectrum beta-lactamases-producing Escherichia coli 10-2 after 18-24 hrs by two-fold serial dilution method; method in brief: as §1
Streptococcus pneumoniae [18] = assay: Antimicrobial activity against extended spectrum beta-lactamases-producing Streptococcus pneumoniae 10-4 after 18-24 hrs by two-fold serial dilution method; method in brief: as §1
Escherichia coli [19] = assay: Antimicrobial activity against Escherichia coli ATCC 25922 after 18-24 hrs by two-fold serial dilution method; method in brief: as §1
Klebsiella pneumoniae [20] = assay: Antimicrobial activity against Klebsiella pneumoniae 10-3 after 18-24 hrs by two-fold serial dilution method; method in brief: as §1
Enterococcus faecalis [21] = assay: Antimicrobial activity against Enterococcus faecalis 10-5 after 18-24 hrs by two-fold serial dilution method; method in brief: as §1
Pseudomonas aeruginosa [22] = assay: Antimicrobial activity against extended spectrum beta-lactamases-producing Pseudomonas aeruginosa 10-20 after 18-24 hrs by two-fold serial dilution method; method in brief: as §1
Staphylococcus aureus [23] = assay: Antimicrobial activity against extended spectrum beta-lactamases-producing methicillin-resistant Staphylococcus aureus 10-11 after 18-24 hrs by two-fold serial dilution method; method in brief: as §2
Escherichia coli [24] = assay: Antimicrobial activity against extended spectrum beta-lactamases-producing Escherichia coli 10-4 after 18-24 hrs by two-fold serial dilution method; method in brief: as §1
[25] = system: Staphylococcus epidermidis; assay: Antimicrobial activity against extended spectrum beta-lactamases-producing methicillin-resistant Staphylococcus epidermidis 10-10 after 18-24 hrs by two-fold serial dilution method; method in brief: as §2
Pseudomonas aeruginosa [26] = assay: Antimicrobial activity against extended spectrum beta-lactamases-producing Pseudomonas aeruginosa 10-18 after 18-24 hrs by two-fold serial dilution method; method in brief: as §1
Pseudomonas aeruginosa [27] = assay: Antimicrobial activity against extended spectrum beta-lactamases-producing Pseudomonas aeruginosa 10-9 after 18-24 hrs by two-fold serial dilution method; method in brief: as §1
Escherichia coli [28] = assay: Antimicrobial activity against Escherichia coli 10-3 after 18-24 hrs by two-fold serial dilution method; method in brief: as §1
Staphylococcus aureus [29] = assay: Antimicrobial activity against Staphylococcus aureus ATCC […] after 18-24 hrs by two-fold serial dilution method; method in brief: as §1
Klebsiella pneumoniae [30] = assay: Antimicrobial activity against Klebsiella pneumoniae 10-2 after 18-24 hrs by two-fold serial dilution method; method in brief: as §1
Enterococcus faecalis [31] = assay: Antimicrobial activity against Enterococcus faecalis 10-6 after 18-24 hrs by two-fold serial dilution method; method in brief: as §1
Klebsiella pneumoniae [32] = assay: Antimicrobial activity against extended spectrum beta-lactamases-producing Klebsiella pneumoniae 10-2 after 18-24 hrs by two-fold serial dilution method; method in brief: as §1
[33] = system: Staphylococcus epidermidis; assay: Antimicrobial activity against extended spectrum beta-lactamases-producing methicillin-sensitive Staphylococcus epidermidis 10-13 after 18-24 hrs by two-fold serial dilution method; method in brief: as §1
Pseudomonas aeruginosa [34] = assay: Antimicrobial activity against extended spectrum beta-lactamases-producing Pseudomonas aeruginosa 10-5 after 18-24 hrs by two-fold serial dilution method; method in brief: as §1
Pseudomonas aeruginosa [35] = assay: Antimicrobial activity against extended spectrum beta-lactamases-producing Pseudomonas aeruginosa 10-15 after 18-24 hrs by two-fold serial dilution method; method in brief: as §1
Streptococcus pneumoniae [36] = assay: Antimicrobial activity against extended spectrum beta-lactamases-producing Streptococcus pneumoniae 10-1 after 18-24 hrs by two-fold serial dilution method; method in brief: as §1

Measured: MIC

CS(=O)(=O)O.NCC1CN(c2nc3c(cc2F)c(=O)c(C(=O)O)cn3C2CC2)C/C1=N\OCc1cc2c(cc1[N+](=O)[O-])OCO2 (racemic)
> 128 µg/mL: Klebsiella pneumoniae [1] | Klebsiella pneumoniae [8] | Escherichia coli [9] | Klebsiella pneumoniae [10] | Escherichia coli [17] | Klebsiella pneumoniae [30] | Klebsiella pneumoniae [32]
32 µg/mL: Escherichia coli [11] | Escherichia coli [28] | Enterococcus faecalis [31]
0.008 µg/mL: Escherichia coli [19] | Staphylococcus aureus [29]
16 µg/mL: Enterococcus faecium [5]
1 µg/mL: [14]
4 µg/mL: Enterococcus faecalis [21] | Pseudomonas aeruginosa [22] | Staphylococcus aureus [23] | Pseudomonas aeruginosa [26] | Pseudomonas aeruginosa [27]
2 µg/mL: Staphylococcus aureus [4] | [13] | Streptococcus pneumoniae [18] | [25]
0.25 µg/mL: [7] | Staphylococcus aureus [15] | Staphylococcus aureus [16]
not listed: Streptococcus pneumoniae [36]
8 µg/mL: all other assays above

COc1cccc(OC)c1CO/N=C1\CN(c2nc3c(cc2F)c(=O)c(C(=O)O)cn3C2CC2)CC1CN.CS(=O)(=O)O (racemic)
16 µg/mL: Escherichia coli [11]
0.25 µg/mL: [14] | Streptococcus pneumoniae [18] | Escherichia coli [19] | [25]
0.03 µg/mL: Staphylococcus aureus [29]
0.5 µg/mL: Staphylococcus aureus [4] | [13] | Enterococcus faecalis [21]
64 µg/mL: Klebsiella pneumoniae [10] | Klebsiella pneumoniae [32]
0.125 µg/mL: [7] | Streptococcus pneumoniae [36] | Staphylococcus aureus [15] | Staphylococcus aureus [16]
4 µg/mL: Pseudomonas aeruginosa [6] | Escherichia coli [24] | Pseudomonas aeruginosa [27] | Pseudomonas aeruginosa [34] | Pseudomonas aeruginosa [35]
1 µg/mL: Enterococcus faecalis [2] | Staphylococcus aureus [23]
> 128 µg/mL: Klebsiella pneumoniae [1] | Klebsiella pneumoniae [8] | Escherichia coli [9] | Escherichia coli [17] | Klebsiella pneumoniae [30]
2 µg/mL: Pseudomonas aeruginosa [22] | Enterococcus faecalis [31] | [33]
8 µg/mL: all other assays above

COc1ccc(CO/N=C2\CN(c3nc4c(cc3F)c(=O)c(C(=O)O)cn4C3CC3)CC2CN)c(OC)c1OC.CS(=O)(=O)O (racemic)
32 µg/mL: Escherichia coli [11]
0.5 µg/mL: Streptococcus pneumoniae [36] | [14]
64 µg/mL: Escherichia coli [9]
0.03 µg/mL: Escherichia coli [19] | [33]
> 128 µg/mL: Klebsiella pneumoniae [1] | Klebsiella pneumoniae [8] | Klebsiella pneumoniae [10] | Klebsiella pneumoniae [30] | Klebsiella pneumoniae [32]
0.06 µg/mL: Streptococcus pneumoniae [18]
128 µg/mL: Escherichia coli [17]
0.25 µg/mL: Staphylococcus aureus [4]
1 µg/mL: Enterococcus faecalis [21]
16 µg/mL: Escherichia coli [12] | Escherichia coli [28] | Pseudomonas aeruginosa [35]
4 µg/mL: Enterococcus faecium [5] | Pseudomonas aeruginosa [22] | Escherichia coli [24]
0.015 µg/mL: Staphylococcus aureus [15] | Staphylococcus aureus [16] | Staphylococcus aureus [29]
8 µg/mL: Enterococcus faecium [3] | Pseudomonas aeruginosa [6] | Klebsiella pneumoniae [20] | Pseudomonas aeruginosa [26] | Pseudomonas aeruginosa [27] | Pseudomonas aeruginosa [34]
2 µg/mL: all other assays above

CS(=O)(=O)O.NCC1CN(c2nc3c(cc2F)c(=O)c(C(=O)O)cn3C2CC2)C/C1=N\OCc1cc2c(cc1Cl)OCO2 (racemic)
1 µg/mL: Staphylococcus aureus [4] | Enterococcus faecalis [21]
0.06 µg/mL: Staphylococcus aureus [16]
128 µg/mL: Klebsiella pneumoniae [8] | Escherichia coli [17]
0.03 µg/mL: Staphylococcus aureus [15]
4 µg/mL: Enterococcus faecalis [2] | Pseudomonas aeruginosa [22]
0.5 µg/mL: Streptococcus pneumoniae [36]
> 128 µg/mL: Klebsiella pneumoniae [1] | Escherichia coli [9] | Klebsiella pneumoniae [10] | Escherichia coli [11] | Klebsiella pneumoniae [30] | Klebsiella pneumoniae [32]
2 µg/mL: [13] | [14] | Streptococcus pneumoniae [18] | Staphylococcus aureus [23] | [25]
32 µg/mL: Pseudomonas aeruginosa [35]
16 µg/mL: Escherichia coli [12] | Pseudomonas aeruginosa [26] | Escherichia coli [28]
0.015 µg/mL: Staphylococcus aureus [29]
0.25 µg/mL: [7] | Escherichia coli [19]
8 µg/mL: all other assays above

COc1ccc(CO/N=C2\CN(c3nc4c(cc3F)c(=O)c(C(=O)O)cn4C3CC3)CC2CN)c([N+](=O)[O-])c1OC.CS(=O)(=O)O (racemic)
0.25 µg/mL: Pseudomonas aeruginosa [22]
1 µg/mL: Staphylococcus aureus [4] | Streptococcus pneumoniae [36] | Staphylococcus aureus [15] | Enterococcus faecalis [21] | [33]
4 µg/mL: Enterococcus faecium [3] | Enterococcus faecium [5] | [7] | [13] | Streptococcus pneumoniae [18] | Enterococcus faecalis [31] | Pseudomonas aeruginosa [35]
0.06 µg/mL: Pseudomonas aeruginosa [6] | Staphylococcus aureus [16] | Staphylococcus aureus [29]
8 µg/mL: Escherichia coli [12] | Klebsiella pneumoniae [20] | Escherichia coli [24] | Pseudomonas aeruginosa [26] | Pseudomonas aeruginosa [34]
16 µg/mL: Pseudomonas aeruginosa [27] | Escherichia coli [28]
0.5 µg/mL: [14] | Escherichia coli [19]
2 µg/mL: Enterococcus faecalis [2] | Staphylococcus aureus [23] | [25]
> 128 µg/mL: all other assays above

COc1ccc(CO/N=C2\CN(c3nc4c(cc3F)c(=O)c(C(=O)O)cn4C3CC3)CC2CN)cc1.CS(=O)(=O)O (racemic)
64 µg/mL: Klebsiella pneumoniae [10]
0.06 µg/mL: Escherichia coli [19]
0.125 µg/mL: Streptococcus pneumoniae [36] | Streptococcus pneumoniae [18] | Enterococcus faecalis [21]
16 µg/mL: Escherichia coli [11]
4 µg/mL: Enterococcus faecium [5] | Klebsiella pneumoniae [20] | Pseudomonas aeruginosa [26] | Pseudomonas aeruginosa [27] | Pseudomonas aeruginosa [34]
1 µg/mL: Enterococcus faecalis [2] | Staphylococcus aureus [23]
0.03 µg/mL: Staphylococcus aureus [16] | [33]
32 µg/mL: Escherichia coli [9]
8 µg/mL: Enterococcus faecium [3] | Escherichia coli [28] | Pseudomonas aeruginosa [35]
128 µg/mL: Klebsiella pneumoniae [1] | Klebsiella pneumoniae [8] | Escherichia coli [17] | Klebsiella pneumoniae [30] | Klebsiella pneumoniae [32]
0.5 µg/mL: [7] | [14] | [25]
0.25 µg/mL: Staphylococcus aureus [4]
0.015 µg/mL: Staphylococcus aureus [15] | Staphylococcus aureus [29]
2 µg/mL: all other assays above

C[C@H]1COc2c(N3CCN(C)CC3)c(F)cc3c(=O)c(C(=O)O)cn1c23.C[C@H]1COc2c(N3CCN(C)CC3)c(F)cc3c(=O)c(C(=O)O)cn1c23.O [LEVOFLOXACIN]
32 µg/mL: Enterococcus faecium [3] | Enterococcus faecium [5] | Klebsiella pneumoniae [8] | Staphylococcus aureus [23] | Klebsiella pneumoniae [30]
4 µg/mL: Escherichia coli [9] | [14] | Escherichia coli [28] | [33]
0.25 µg/mL: Pseudomonas aeruginosa [6] | Escherichia coli [12] | Staphylococcus aureus [16] | Pseudomonas aeruginosa [22] | Pseudomonas aeruginosa [27] | Staphylococcus aureus [29] | Pseudomonas aeruginosa [34]
128 µg/mL: [7] | [13]
64 µg/mL: Enterococcus faecalis [31]
16 µg/mL: Enterococcus faecalis [2] | Staphylococcus aureus [4] | Escherichia coli [17]
8 µg/mL: Klebsiella pneumoniae [1] | Klebsiella pneumoniae [10] | Escherichia coli [11] | Enterococcus faecalis [21] | [25] | Klebsiella pneumoniae [32]
0.5 µg/mL: Staphylococcus aureus [15] | Pseudomonas aeruginosa [35]
< 0.008 µg/mL: Escherichia coli [19]
